# Published values of several laboratories.
# Each line is one published result; the experiments were not run side by side.
# Target: BMP-2-inducible protein kinase (BMP2K, Homo sapiens, UniProt Q9NSY1)
SMILES,assay,setting,quantity,value
CN(CCCC(F)(F)F)c1nccc(-c2cnn3ncccc23)n1,binding,1 µM,remaining binding,100%
N#CC1(c2ccccn2)CCN(Cc2cc(C(=O)N3CCCC3)c(=O)n3ccccc23)CC1,"cell-free assay, competition with immobilised ligand",1 µM,remaining binding,92%
Nc1ncnc2occ(-c3ccc(NC(=O)Nc4cc(C(F)(F)F)ccc4F)cc3)c12,"cell-free assay, inhibitor",20 µM,remaining signal,59%
Cn1nc(C(=O)NCc2ccc(C(=O)O)cc2)cc1-c1ccc2[nH]ccc2c1,"cell-free assay, competition with immobilised ligand",0.1 µM,remaining binding,82%
Cc1nn(CC(F)(F)F)cc1Nc1ncc(C2CC2)c(NCc2ccc(S(N)(=O)=O)cc2)n1,"enzyme activity, inhibitor, radiometric",1 µM,remaining activity,94%
Cc1ccc(C(=O)Nc2ccc(CN3CCN(C)CC3)c(C(F)(F)F)c2)cc1C#Cc1cnc2cccnn12,"enzyme activity, inhibitor",23.5 nM,remaining activity,95%
CN1CCc2cc(Nc3ncc(C4CC4)c(NCCCNC(=O)C4CCC4)n3)ccc2C1,"enzyme activity, inhibitor, radiometric",1 µM,remaining activity,3%
Cc1ccc(C(=O)NCc2ccsc2)cc1C#Cc1cn(C(C)C)c2ncnc(N)c12,"enzyme activity, inhibitor",1 µM,activity vs control,128%
Cn1c2c(Cl)c(Cl)ccc2c2cc[nH]c(=O)c21,"thermal stability, DSF",10 µM,ΔTm,> 8 °C
NS(=O)(=O)c1ccc(CNc2ccnc(Nc3cccc(CN4CCOCC4)c3)n2)cc1,"enzyme activity, inhibitor, radiometric",1 µM,remaining activity,51%
